# Source: ChEMBL document CHEMBL3616436, “Synthesis, cytotoxicity and antimicrobial activity of thiourea derivatives incorporating 3-(trifluoromethyl)phenyl moiety” (Eur J Med Chem, 2015)
# The source made the active and inactive calls. No cut-off for these calls is given here.
# Experiments:
# WIL2-NS = test: Cytotoxicity against human WIL2-NS cells after 96 hrs by MTT assay; format: functional
# How it was run: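 Leukaemia/lymphoma lines seeded at 1×10^5 cells/ml in RPMI-1640 with 10% FCS and penicillin/streptomycin; incubated with serial dilutions at 37°C, 5% CO2; viability by MTT after 96 h; value is concentration reducing proliferation by 50%, with untreated controls undergoing at least three rounds of multiplication.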
# [1] = biological target: T1, Topoisomerase IV (Staphylococcus aureus) (UniProt P0C1U9+P0C1S7); test: Inhibition of decatenation activity of DNA topoisomerase 4 in Staphylococcus aureus ATCC 29213 using kDNA as substrate at 1 to 4 ug/ml […] using ethidium bromide staining by agarose gel electrophoresis; format: protein-complex assay
# [2] = biological target: T1, Topoisomerase IV (Staphylococcus aureus); test: Inhibition of decatenation activity of DNA topoisomerase 4 in hospital methicillin-resistant Staphylococcus aureus 53/05 using kDNA as substrate at 1 to 4 ug/ml after 1 hr using ethidium bromide staining by agarose gel electrophoresis; format: protein-complex assay
# [3] = biological target: T1, Topoisomerase IV (Staphylococcus aureus); test: Inhibition of decatenation activity of DNA topoisomerase 4 in hospital methicillin-resistant Staphylococcus aureus 80/05 using kDNA as substrate at 1 to 4 ug/ml after 1 hr using ethidium bromide staining by agarose gel electrophoresis; format: protein-complex assay
# [4] = biological target: T2, DNA topoisomerase 4 (Staphylococcus epidermidis) (UniProt Q5HPI6+Q5HPI5); test: Inhibition of decatenation activity of DNA topoisomerase 4 in hospital methicillin-resistant Staphylococcus epidermidis 63/04 using kDNA as substrate at 1 to 4 ug/ml after 1 hr using ethidium bromide staining by agarose gel electrophoresis; format: protein assay
# T2 sequence (Q5HPI5 whole entry, looked up): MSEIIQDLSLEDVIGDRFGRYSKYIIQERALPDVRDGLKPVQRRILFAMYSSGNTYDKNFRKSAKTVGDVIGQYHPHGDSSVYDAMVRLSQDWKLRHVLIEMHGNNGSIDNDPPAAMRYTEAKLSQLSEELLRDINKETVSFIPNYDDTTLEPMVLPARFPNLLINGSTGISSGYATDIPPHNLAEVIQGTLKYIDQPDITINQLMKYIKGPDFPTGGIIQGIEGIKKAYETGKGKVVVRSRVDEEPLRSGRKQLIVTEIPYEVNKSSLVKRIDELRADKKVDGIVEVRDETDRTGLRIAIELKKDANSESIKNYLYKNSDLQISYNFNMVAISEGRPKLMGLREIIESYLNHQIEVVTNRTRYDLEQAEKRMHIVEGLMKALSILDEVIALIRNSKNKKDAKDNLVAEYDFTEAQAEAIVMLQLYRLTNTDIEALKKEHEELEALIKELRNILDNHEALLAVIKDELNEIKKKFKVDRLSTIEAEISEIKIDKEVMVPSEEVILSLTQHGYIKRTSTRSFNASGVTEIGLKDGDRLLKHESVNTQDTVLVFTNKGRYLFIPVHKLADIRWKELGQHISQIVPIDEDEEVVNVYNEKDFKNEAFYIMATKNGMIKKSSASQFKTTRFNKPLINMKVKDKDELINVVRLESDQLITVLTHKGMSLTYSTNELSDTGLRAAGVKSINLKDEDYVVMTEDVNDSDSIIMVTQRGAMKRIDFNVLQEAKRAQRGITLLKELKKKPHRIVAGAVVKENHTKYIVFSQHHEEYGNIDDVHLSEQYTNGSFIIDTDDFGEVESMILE
# T2 sequence (Q5HPI6 whole entry, looked up): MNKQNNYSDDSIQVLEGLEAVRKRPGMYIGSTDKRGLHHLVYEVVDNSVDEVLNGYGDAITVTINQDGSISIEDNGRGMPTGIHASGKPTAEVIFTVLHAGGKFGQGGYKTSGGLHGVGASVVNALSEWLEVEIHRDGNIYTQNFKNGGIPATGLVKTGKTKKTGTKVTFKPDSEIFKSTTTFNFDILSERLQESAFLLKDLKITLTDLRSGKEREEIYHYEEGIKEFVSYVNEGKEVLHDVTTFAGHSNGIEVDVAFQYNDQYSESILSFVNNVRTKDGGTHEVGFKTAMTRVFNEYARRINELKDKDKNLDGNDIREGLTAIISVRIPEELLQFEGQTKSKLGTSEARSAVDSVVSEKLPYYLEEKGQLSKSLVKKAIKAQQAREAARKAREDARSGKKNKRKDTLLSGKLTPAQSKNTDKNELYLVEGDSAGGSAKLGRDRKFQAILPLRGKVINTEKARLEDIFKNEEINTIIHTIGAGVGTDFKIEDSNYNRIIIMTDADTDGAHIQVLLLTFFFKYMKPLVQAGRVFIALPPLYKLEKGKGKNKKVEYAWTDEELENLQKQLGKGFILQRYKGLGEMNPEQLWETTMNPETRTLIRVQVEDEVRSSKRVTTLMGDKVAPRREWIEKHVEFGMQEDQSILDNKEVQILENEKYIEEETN
# [5] = tested on: Staphylococcus epidermidis; test: Inhibition of biofilm formation in Staphylococcus epidermidis ATCC 12228 after 24 hrs using MTT staining by spectrophotometer analysis; format: functional, organism-based; conditions: ATCC 12228, 24 h
# How it was run: (§1)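 Biofilm was grown for 24 h at 37 °C in TSB with 0.5% glucose from 10^7 CFU/mL inoculum, mixed 1:1 with compound. Final concentrations were 0.125–4 or 0.25–8 µg/ml. Wells were PBS-washed and MTT-stained for 2 h at 37 °C, solubilized in DMSO/glycine buffer and read at 554 nm. IC50 (50% inhibition of biofilm formation) was taken from the dose-response curve; quadruplicates.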
# [6] = tested on: Staphylococcus epidermidis; test: Inhibition of biofilm formation in Staphylococcus epidermidis 76/04 after 24 hrs using MTT staining by spectrophotometer analysis; format: functional, organism-based; conditions: 76/04, 24 h; how it was run: as §1
# [7] = tested on: Staphylococcus epidermidis; test: Inhibition of biofilm formation in Staphylococcus epidermidis 151/04 after 24 hrs using MTT staining by spectrophotometer analysis; format: functional, organism-based; conditions: 151/04, 24 h
# [8] = tested on: Staphylococcus epidermidis; test: Inhibition of biofilm formation in Staphylococcus epidermidis ATCC 35984 at 4 ug/ml after 24 hrs using MTT staining by spectrophotometer analysis; format: functional; conditions: ATCC 35984, 24 h
# How it was run: (§2)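 Methicillin-resistant hospital isolates or ATCC strains of S. epidermidis were grown overnight in tryptone soy broth with 0.5% glucose. Inoculum of 10^7 CFU/mL was mixed 1:1 with compound in TSB-glucose and incubated 24 h at 37 °C. Non-adherent cells were washed off with PBS, and wells were stained with MTT (0.5% in PBS) for 2 h at 37 °C. Stain was solubilized in DMSO/glycine buffer and read at A554. Inhibition is relative to drug-free control; quadruplicates.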
# [9] = tested on: Staphylococcus epidermidis; test: Inhibition of biofilm formation in Staphylococcus epidermidis 23/04 at 4 ug/ml after 24 hrs using MTT staining by spectrophotometer analysis; format: functional; conditions: 23/04, 24 h
# [10] = tested on: Staphylococcus epidermidis; test: Inhibition of biofilm formation in Staphylococcus epidermidis 62/04 at 4 ug/ml after 24 hrs using MTT staining by spectrophotometer analysis; format: functional; conditions: 62/04, 24 h; how it was run: as §2
# [11] = biological target: T1, Topoisomerase IV (Staphylococcus aureus); test: Inhibition of decatenation activity of DNA topoisomerase 4 in hospital methicillin-resistant Staphylococcus aureus 80/05 using kDNA as substrate at 32 ug/ml after 1 hr using ethidium bromide staining by agarose gel electrophoresis; format: protein-complex assay
# [12] = biological target: T2, DNA topoisomerase 4 (Staphylococcus epidermidis); test: Inhibition of decatenation activity of DNA topoisomerase 4 in hospital methicillin-resistant Staphylococcus epidermidis 63/04 using kDNA as substrate at 32 ug/ml after 1 hr using ethidium bromide staining by agarose gel electrophoresis; format: protein assay
# [13] = biological target: T2, DNA topoisomerase 4 (Staphylococcus epidermidis); conditions: 16/04, at 32 µg/mL
# [14] = biological target: T2, DNA topoisomerase 4 (Staphylococcus epidermidis); conditions: 24/04, at 32 µg/mL
# [15] = Cytotoxicity against human HaCaT cells assessed as cell viability at 16 uM after 24 hrs by MTT assay relative to control; format: cell-based; conditions: read-out: Activity
# How it was run: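 HaCaT keratinocytes, 2.5x10^4 cells/well, in DMEM with 2% FBS, exposed 24 h to 16 µM compound, then 2 h with 0.5 mg/ml MTT; formazan dissolved in 0.04 M HCl/isopropanol, A570; viability as % of untreated control absorbance; three independent experiments in triplicate.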
# HaCaT = test: Cytotoxicity against human HaCaT cells assessed as cell mortality at 16 uM after 24 hrs by LDH release assay relative to control; format: cell-based
# How it was run: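 HaCaT cells in DMEM with 2% FBS exposed 24 h to 16 µM compound; LDH released into supernatant measured with commercial kit at 490 nm; % release = (test − untreated low control)/(10% Triton X-100 high control − low control) × 100; three independent experiments in triplicate.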
# [16] = tested on: Staphylococcus epidermidis; test: Inhibition of biofilm formation in Staphylococcus epidermidis […]/[…] at 8 ug/ml after 24 hrs using MTT staining by spectrophotometer analysis; format: functional; conditions: 16/04, 24 h
# [17] = tested on: Staphylococcus epidermidis; test: Inhibition of biofilm formation in Staphylococcus epidermidis 23/04 at 8 ug/ml after 24 hrs using MTT staining by spectrophotometer analysis; format: functional; conditions: 23/04, 24 h
# [18] = tested on: Staphylococcus epidermidis; test: Inhibition of biofilm formation in Staphylococcus epidermidis 24/04 at 8 ug/ml after 24 hrs using MTT staining by spectrophotometer analysis; format: functional; conditions: 24/04, 24 h
# [19] = tested on: Staphylococcus epidermidis; test: Inhibition of biofilm formation in Staphylococcus epidermidis 31/04 at 8 ug/ml after 24 hrs using MTT staining by spectrophotometer analysis; format: functional; conditions: 31/04, 24 h; how it was run: as §2
# [20] = tested on: Staphylococcus epidermidis; test: Inhibition of biofilm formation in Staphylococcus epidermidis 62/04 at 8 ug/ml after 24 hrs using MTT staining by spectrophotometer analysis; format: functional; conditions: 62/04, 24 h; how it was run: as §2
# [21] = tested on: Staphylococcus epidermidis; test: Inhibition of biofilm formation in Staphylococcus epidermidis 63/04 at 8 ug/ml after 24 hrs using MTT staining by spectrophotometer analysis; format: functional; conditions: 63/04, 24 h; how it was run: as §2
# [22] = tested on: Staphylococcus epidermidis; test: Inhibition of biofilm formation in Staphylococcus epidermidis 76/04 at 8 ug/ml after 24 hrs using MTT staining by spectrophotometer analysis; format: functional; conditions: 76/04, 24 h; how it was run: as §2
# [23] = tested on: Staphylococcus epidermidis; test: Inhibition of biofilm formation in Staphylococcus epidermidis 151/04 at 8 ug/ml after 24 hrs using MTT staining by spectrophotometer analysis; format: functional; conditions: 151/04, 24 h
# [24] = tested on: Staphylococcus epidermidis; test: Inhibition of biofilm formation in Staphylococcus epidermidis ATCC 12228 at 8 ug/ml after 24 hrs using MTT staining by spectrophotometer analysis; format: functional; conditions: ATCC 12228, 24 h; how it was run: as §2
# [25] = tested on: Staphylococcus epidermidis; test: Inhibition of biofilm formation in Staphylococcus epidermidis ATCC 35984 at 8 ug/ml after 24 hrs using MTT staining by spectrophotometer analysis; format: functional; conditions: ATCC 35984, 24 h; how it was run: as §2
SMILES,CC50 (WIL2-NS),inhibition [1],inhibition [2],inhibition [3],inhibition [4],IC50 [5],IC50 [6],IC50 [7],inhibition at 4 µg/mL [8],inhibition at 4 µg/mL [9],inhibition at 4 µg/mL [10],inhibition [11],inhibition [12],inhibition [13],inhibition [14],"viability at 24 h, 16 µM [15]",Activity (HaCaT),inhibition at 8 µg/mL [16],inhibition at 8 µg/mL [17],inhibition at 8 µg/mL [18],other results
FC(F)(F)c1cccc(NC(S)=Nc2ccc(Cl)c(Cl)c2)c1,8 µM,,,,,,,,,,,,,,,,,,,,
FC(F)(F)c1cccc(NC(=S)Nc2ccc(Cl)cc2)c1,13 µM,,,,,,,,,,,,,,,,,,,,
O=C(O)c1cn(C2CC2)c2cc(N3CCNCC3)c(F)cc2c1=O [CIPROFLOXACIN],,Active,Active,Active,Active,7 µg/mL,7.93 µg/mL,13.1 µg/mL,45.4%,5.71%,59.9%,Active,Active,Active,Active,,,,,,
Fc1ccc(NC(=S)Nc2cccc(C(F)(F)F)c2)cc1Cl,9 µM,Active,Active,Active,Active,1.62 µg/mL,2.85 µg/mL,,84%,77.9%,89.7%,Active,Active,Active,Active,89.8%,8%,40%,40%,40%,inhibition at 8 µg/mL [19]: 40%; inhibition at 8 µg/mL [20]: 40%; inhibition at 8 µg/mL [21]: 40%; inhibition at 8 µg/mL [22]: 40%; inhibition at 8 µg/mL [23]: 40%; inhibition at 8 µg/mL [24]: 40%; inhibition at 8 µg/mL [25]: 40%
FC(F)(F)c1cccc(NC(=S)Nc2cccc(Br)c2)c1,9.9 µM,Active,Active,Active,Active,2.8 µg/mL,2.98 µg/mL,2.34 µg/mL,46.8%,71.6%,84.8%,Active,Active,Active,Active,91%,0%,70%,70%,70%,inhibition at 8 µg/mL [19]: 70%; inhibition at 8 µg/mL [20]: 80%; inhibition at 8 µg/mL [21]: 70%; inhibition at 8 µg/mL [22]: 70%; inhibition at 8 µg/mL [23]: 70%
